KCNK3 block: human KCNK3 channel inhibitors, primary screen, CHO cells, FluxOR thallium flux, B-score. FluxOR fluorescence; stronger effect = lower value. 340,000 compounds, 0.84% hits. B-score at 10 µM;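 active means B-score under library mean minus 4 SD, starting fluorescence ratio at most library mean plus 5 SD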;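 further: more negative B-score means stronger inhibition of thallium flux through KCNK3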
Target sequence (O14649 whole entry, looked up): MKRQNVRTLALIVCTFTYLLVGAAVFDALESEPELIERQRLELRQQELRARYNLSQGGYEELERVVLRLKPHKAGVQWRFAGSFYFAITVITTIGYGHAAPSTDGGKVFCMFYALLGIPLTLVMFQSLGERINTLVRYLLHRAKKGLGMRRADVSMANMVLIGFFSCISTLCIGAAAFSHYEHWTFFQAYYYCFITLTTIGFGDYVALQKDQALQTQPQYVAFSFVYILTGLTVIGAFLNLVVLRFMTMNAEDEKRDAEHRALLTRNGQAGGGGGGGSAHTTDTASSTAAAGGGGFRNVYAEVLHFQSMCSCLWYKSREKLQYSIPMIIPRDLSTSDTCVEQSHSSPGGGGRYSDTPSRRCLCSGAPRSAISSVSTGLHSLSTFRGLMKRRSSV
KCNK9 inh: KCNK9 potassium channel inhibitors, primary screen, HEK293 cells, thallium flux; FluxOR thallium flux fluorescence; stronger effect = lower value; B-score at 10 µM; 310,000 compounds, 1.2% hits;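 active means ratio B-score over 3 SD below the library mean, with starting fluorescence within 5 SD of its mean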;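 further: negative B-score means less thallium flux so channel inhibition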
Kir21 block: inhibitors of mouse Kir2.1 inward-rectifier potassium channel | B-score at 10 µM | 310,000 compounds, 0.85% hits | AID 1672, 2009 | Inward rectifier potassium channel 2 (Mus musculus), P35561 | HEK293-Kir2.1, FluxOR thallium flux fluorescence; stronger effect = lower value;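 active means fluorescence ratio B-score at or below minus 3 SD of library scores, with starting-brightness B-score within 2 SD, cut at about -4.2 in these data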;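 further: channel flux triggered by added potassium and thallium sulfate stimulus; B-score of peak minus minimum fluorescence over baseline after thallium stimulus; more negative B-score means stronger Kir2.1 block with less thallium influx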
KCNQ1 pot: potentiators or activators of KCNQ1 channel, primary screen, cell-based, thallium flux, high-throughput. CHO-K1 KCNQ1, thallium flux FluxOR fluorescence; stronger effect = higher value. B-score at 10 µM. Potassium voltage-gated channel subfamily KQT member 1 (Homo sapiens), P51787. 310,000 compounds, 0.35% hits;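 active means fluorescence ratio B-score, a plate-corrected score, at least three library SD, with initial intensity B-score within 5 SD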
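System: CHO-K1 cells stably expressing KCNQ1 / Medium: assay buffer for compound exposure, DMSO matched across wells / Reagent: thallium- and potassium-containing depolarizing buffer / Compound: one concentration, matched DMSO / Incubation: 20 min compound pretreatment at room temperature / Measured by: kinetic FluxOR fluorescence, 10 s baseline plus 110 s post-stimulus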
KCNQ1 block: inhibitors of human KCNQ1 channel, primary screen, cell-based, thallium flux, high-throughput | Potassium voltage-gated channel subfamily KQT member 1 (Homo sapiens), P51787 | CHO-K1 KCNQ1, FluxOR thallium flux fluorescence; stronger effect = higher value | B-score at 10 µM | 310,000 compounds, 1.3% hits;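 active means compounds whose thallium flux B-score, printed positive for inhibition, exceeds three library SD while starting fluorescence stays within three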;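 further: channel opened by potassium depolarization with thallium stimulus after 20 min compound exposure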
hERG rescue: hERG rescue from dofetilide block, primary screen, cell-based, CHO-hERG, FluxOR thallium flux, dofetilide IC70 | Voltage-gated inwardly rectifying potassium channel KCNH2 (Homo sapiens), Q12809 | 310,000 compounds, 0.51% hits | activation (rescue from dofetilide block), less the hit threshold, % at 10 µM | dofetilide IC70 present;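 active means activation above the mean of controls blocked by dofetilide plus 5 SD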;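 further: thallium influx through hERG after potassium depolarization seen as dye fluorescence rise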
KCNK3 inh conf: retest of human KCNK3 channel inhibitors, confirmation, CHO cells, FluxOR thallium flux, triplicate. FluxOR fluorescence; 0% buffer, 100% carvedilol maximal block. shares compounds with KCNK3 block. ratio percent of control, % at 10 µM. AID 651638, 2012. 2,400 compounds, 99% hits;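 active means ratio percent of control, averaged over triplicates, above buffer control mean plus 5 SD, cut at about 64% in these data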;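 further: ratio is the fluorescence rise from min to max over baseline after thallium stimulus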
KCNK3 noninduced: thallium flux inhibition in non-induced cells, primary screen, counter-screen for KCNK3 inhibitor project, cell-based, non-induced KCNK3 line, FluxOR thallium, triplicate. thallium flux ratio (lower = more inhibition) at 10 µM. non-induced KCNK3 parental cells; stronger effect = lower value. 2,400 compounds, 40% hits. shares compounds with KCNK3 block;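 active means thallium flux ratio, averaged over three wells, more than 5 SD below the buffer control mean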;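 further: host cells are CHO cells without KCNK3 induction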
Hits are given with their value; - = inactive; . = not tested or not shown. Shown are actives, neighbours in structure and some others; about 3.7% of the full set was active somewhere.

SMILES | KCNK3 block | KCNK9 inh | Kir21 block | KCNQ1 pot | KCNQ1 block | hERG rescue | KCNK3 inh conf | KCNK3 noninduced
Cc1cc(C2=CC(C)(c3cc(C)oc3C)Nc3nc(C(F)(F)F)nn32)c(C)o1 (stereo not drawn) | . | - | - | - | - | - | . | .
COc1ccc(/C=C2\C(=O)ON=C2c2ccccc2)cc1 | - | - | - | - | - | - | . | .
CC(Oc1cccc(Cl)c1)C(=O)Nc1ccccc1N1CCCC1 (stereo not drawn) | -8.75 | - | - | - | - | - | 124.0 | -
COc1ccccc1CC(=O)N(Cc1ccccc1)c1cccc(C)c1 | -11.6 | - | - | - | - | - | 103.0 | 0.152
CCOc1cc(CNc2ccccc2)cc(Br)c1OCC(=O)NC(C)(C)C | - | - | - | - | - | - | . | .
Cc1cc(/C=C(\C#N)C(=O)OCC(=O)NC(=O)NC(C)(C)C)c(C)n1CCC(C)C | -8.7 | - | - | - | - | - | 125 | -
Cc1ccccc1-c1ccnc2[nH]n(-c3ccccc3)c(=O)c12 | - | - | - | - | - | - | . | .
O=C(Cc1ccc(Br)cc1)N1CCN(c2ccccc2)CC1 | - | - | - | - | - | - | . | .
CC(C)CC(=O)N(c1nnc(-c2cccnc2)s1)C1CCCC1 | - | - | - | - | - | - | . | .
CN(CC(=O)NC(=O)NCc1ccccc1)CC(=O)Nc1ccc(Cl)c(C(F)(F)F)c1 | - | - | - | - | - | - | . | .
COc1ccc(OC)c(-c2csc(NC(=O)c3ccc4c(c3)OCO4)n2)c1 | -9.28 | - | - | - | - | - | 91.7 | -
C=CCN(C(=O)Nc1ccc(OC)cc1)c1nnc(-c2ccncc2)s1 | -9.5 | - | - | - | - | - | 94 | -
O=C1Nc2c(Br)cccc2C1=O | - | . | . | . | . | . | . | .
O=S1(=O)N=C(N/N=C/c2cccs2)c2ccccc21 | - | - | - | - | - | - | . | .
COc1ccccc1C(=O)NC(=O)COC(=O)C1CC2CCCC(C1)C2=O (stereo not drawn) | - | - | - | - | - | - | . | .
COc1ccc(OC)c(S(=O)(=O)Nc2ccc3c(c2)C(=O)OC3)c1 | - | - | - | - | - | - | . | .
CCC(C(=O)Nc1ccccc1F)n1nc(C)c2c(C)n(-c3ccccc3)nc2c1=O (stereo not drawn) | -12 | - | - | - | - | - | 89 | -
N#Cc1nc(-c2ccco2)oc1N1CCN(c2ccccc2)CC1 | -11 | - | - | - | - | - | 119 | -
CCOC(=O)c1sc2nc(C)nc(NCc3ccc(F)cc3)c2c1C | -10.2 | - | - | - | - | - | 116.3 | 0.153
O=C(c1ccc2c(c1)OCO2)N1CCN(S(=O)(=O)c2ccc(Br)cc2Cl)CC1 | - | . | . | . | . | . | . | .
Cc1ccc(N2C(=O)c3cccc4c([N+](=O)[O-])ccc(c34)C2=O)c2cccnc12 | - | - | - | - | - | - | . | .
CCCCC(Sc1nc(C)c(Cc2ccccc2)c(=O)[nH]1)C(=O)O (stereo not drawn) | -8.96 | - | - | - | - | - | - | -
CCOc1ccc(-c2nc(CSCC(=O)NC3CC3)c(C)o2)cc1 | - | - | - | - | - | - | . | .
CC1CCN(C(=O)Nc2cccc(NC(=O)N3CCC(C)CC3)c2)CC1 | -8.96 | - | - | - | - | - | 111.7 | -
CC(=O)N=C1C=CC(=CN(O)C(C)(C)Cc2ccccc2)C=C1 | - | - | - | - | - | - | . | .
SMILES | KCNK3 block | KCNK9 inh | Kir21 block | KCNQ1 pot | KCNQ1 block | hERG rescue | KCNK3 inh conf | KCNK3 noninduced
CC1CC(C)(C)N(C(=O)CSc2ccc(-c3ccc(F)cc3)nn2)c2ccccc21 (stereo not drawn) | -12 | - | - | - | 7 | - | 112 | 0.15
Fc1cccc(/C=N/Nc2ccccn2)c1 | - | - | - | - | - | - | . | .
N#Cc1cccc(NC(=O)COC(=O)c2ccc[n+]([O-])c2)c1 | - | . | . | . | . | . | . | .
O=C(N/N=C/c1cc(Cl)c(O)c(Cl)c1)c1cc2c(ccc3ccccc32)o1 | -11 | - | - | - | 12 | - | 101 | 0.15
Cn1c(CSc2nc3ccccc3s2)nnc1SCC(=O)NCc1cccnc1 | - | - | - | - | - | - | . | .
O=C(O)c1ccc(N2N=C(c3ccccc3)CC2c2ccccc2)cc1 (stereo not drawn) | - | - | - | - | - | - | . | .
Cc1ccccc1NC1c2ccccc2C(=O)N1Cc1ccco1 (stereo not drawn) | -10 | - | - | - | - | - | 119 | 0.15
CCc1cccc(NC2c3ccccc3C(=O)N2c2cccnc2)c1 (stereo not drawn) | -11 | - | - | - | - | - | 100 | -
CCOc1ccccc1N(C)S(=O)(=O)c1ccc2c(c1)N(C(C)=O)CCO2 | - | - | - | - | - | - | . | .
Cc1ccc2cc(CN(Cc3ccccc3)Cc3nnnn3C3CCCC3)c(=O)[nH]c2c1 | -10 | - | - | - | - | - | 103 | 0.15
CC(=O)Nc1cccc(-c2nnc(-c3ccccc3)o2)c1 | - | - | - | - | - | - | . | .
Cc1ccc(C(=O)NCCNC(=O)COc2ccc(Cl)cc2)cn1 | - | - | - | - | - | - | . | .
CC(=O)Oc1ccc(C(=O)Nc2cccc(-c3nnc(-c4ccco4)o3)c2)cc1 | -9.33 | - | - | - | - | - | 85.3 | -
O=C(COc1cccc(Cl)c1Cl)Nc1ccc2c(c1)CCC2 | - | - | - | - | - | - | . | .
COc1ccc(-c2nn3c(-c4ccccc4)nnc3s2)cc1 | - | - | - | - | - | - | . | .
FC(F)(F)C1=Nc2cccc3cccc(c23)N1 | -13.3 | . | . | . | . | . | 127.3 | 0.106
COc1ccc(OC)c(CN2CCN(CCc3ccccc3)C(CCO)C2)c1 (stereo not drawn) | - | - | - | - | - | - | . | .
Cc1ccccc1Nc1nc(N)nc(-c2oc3ccccc3c2C)n1 | -10.2 | -13.7 | - | - | - | - | 116.7 | 0.158
CCC(C(=O)NCCC1=CCCCC1)n1nc(C)c2c(C)n(-c3ccccc3)nc2c1=O (stereo not drawn) | -8.8 | - | - | - | - | - | 89 | -
COc1ccccc1N(CCC#N)C(=O)COC(=O)CCC(=O)c1ccc(F)cc1 | - | . | . | . | . | . | . | .
C=CCc1cc(C)ccc1OCCCC(C(=O)OCC)C(=O)OCC | -12 | - | - | - | - | - | 101 | -
O=C(COC(=O)c1cc(Cl)cc(Cl)c1)NCc1ccco1 | - | . | . | . | . | . | . | .
